# Data as given in PMC7670640 (Pharmacology Research & Perspectives, 2020).
# Key:
# [1] = Single ascending dose part; assay type: in vivo, human
# Method in brief: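 Healthy men in an interlocking two-cohort, four-period crossover. Each period was randomized 3:1 (6 active, 2 placebo); each participant received three ascending single oral doses and one placebo, each after a moderate-fat meal (~600 calories, ~30% fat). Two sentinel participants per period were dosed first, with a 24-h safety review before the rest. Monitoring covered AEs, vitals, ECGs, labs, physical exams, and GI/hepatobiliary abnormalities. AEs were MedDRA-coded and summarized descriptively.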
# [2] = Single ascending dose part; assay type: in vivo, human; conditions: for AUC / Cmax / Tmax / half-life: human, plasma, oral
# Method in brief: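 Healthy men received a single oral dose of test compound after a moderate-fat meal (~600 calories, ~30% from fat). Plasma was taken from ~2 mL whole blood and assayed by HPLC-MS/MS. Cmax, tmax, AUC0-∞, AUC0-24 and terminal half-life came from standard noncompartmental analysis. Dose proportionality was assessed with a power model and ANOVA.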
# [3] = Part 1, across all drug doses in the 20 participants
smiles,measurement,setting,value
C=C(C)[C@@H]1CC[C@]2(NCCN3CCS(=O)(=O)CC3)CC[C@]3(C)[C@H](CC[C@@H]4[C@@]5(C)CC=C(C6=CC[C@@](CF)(C(=O)O)CC6)C(C)(C)[C@@H]5CC[C@]43C)[C@@H]12 [GSK3640254],"most common AEs: contact dermatitis, number of events",[1]; [3],five
same,"most common AEs: diarrhea, number of events",[1]; [3],four
same,"most common AEs: dizziness, number of events",[1]; [3],four
same,"most common AEs: headache, number of events",[1]; [3],eight
same,"most common AEs: nasopharyngitis, number of events",[1]; [3],three
same,participants reporting GI AEs,"[1]; Part 1, eleven GI AEs in six participants",30%
same,"adverse drug reactions, number",[1]; across both parts of the study (total includes placebo periods per Table 3),12
same,trends in laboratory values or vital sign parameters,[1]; across doses in either part of the study,no clinically significant trends in laboratory values or vital sign parameters
same,deaths or serious AEs,[1]; single and multiple ascending doses,no deaths or serious AEs were reported
same,Adverse event: Any event,[1]; single dose 1 mg (N = 6),3 (50) n (%)
same,Adverse event: Contact dermatitis,[1]; single dose 1 mg (N = 6),1 (17) n (%)
same,Adverse event: Cough,[1]; single dose 1 mg (N = 6),0 n (%)
same,Adverse event: Diarrhea,[1]; single dose 1 mg (N = 6),0 n (%)
same,Adverse event: Dizziness,[1]; single dose 1 mg (N = 6),1 (17) n (%)
same,Adverse event: Gastrointestinal disorders,[1]; single dose 1 mg (N = 6),1 (17) n (%)
same,Adverse event: Headache,[1]; single dose 1 mg (N = 6),1 (17) n (%)
same,Adverse event: Increased transaminases,[1]; single dose 1 mg (N = 6),0 n (%)
same,Adverse event: Nasal obstruction,[1]; single dose 1 mg (N = 6),0 n (%)
same,Adverse event: Nasopharyngitis,[1]; single dose 1 mg (N = 6),0 n (%)
same,Adverse event: Nightmare,[1]; single dose 1 mg (N = 6),0 n (%)
same,Adverse event: Viral infection,[1]; single dose 1 mg (N = 6),0 n (%)
same,Adverse event: Vomiting,[1]; single dose 1 mg (N = 6),0 n (%)
same,Adverse event: Any event,[1]; single dose 3 mg (N = 6),2 (33) n (%)
same,Adverse event: Contact dermatitis,[1]; single dose 3 mg (N = 6),1 (17) n (%)
same,Adverse event: Cough,[1]; single dose 3 mg (N = 6),0 n (%)
same,Adverse event: Diarrhea,[1]; single dose 3 mg (N = 6),0 n (%)
same,Adverse event: Dizziness,[1]; single dose 3 mg (N = 6),1 (17) n (%)
same,Adverse event: Gastrointestinal disorders,[1]; single dose 3 mg (N = 6),0 n (%)
same,Adverse event: Headache,[1]; single dose 3 mg (N = 6),0 n (%)
same,Adverse event: Increased transaminases,[1]; single dose 3 mg (N = 6),0 n (%)
same,Adverse event: Nasal obstruction,[1]; single dose 3 mg (N = 6),0 n (%)
same,Adverse event: Nasopharyngitis,[1]; single dose 3 mg (N = 6),0 n (%)
same,Adverse event: Nightmare,[1]; single dose 3 mg (N = 6),1 (17) n (%)
same,Adverse event: Viral infection,[1]; single dose 3 mg (N = 6),0 n (%)
same,Adverse event: Vomiting,[1]; single dose 3 mg (N = 6),0 n (%)
same,Adverse event: Any event,[1]; single dose 10 mg (N = 6),4 (67) n (%)
same,Adverse event: Contact dermatitis,[1]; single dose 10 mg (N = 6),1 (17) n (%)
same,Adverse event: Cough,[1]; single dose 10 mg (N = 6),1 (17) n (%)
same,Adverse event: Diarrhea,[1]; single dose 10 mg (N = 6),1 (17) n (%)
same,Adverse event: Dizziness,[1]; single dose 10 mg (N = 6),1 (17) n (%)
same,Adverse event: Gastrointestinal disorders,[1]; single dose 10 mg (N = 6),1 (17) n (%)
same,Adverse event: Headache,[1]; single dose 10 mg (N = 6),1 (17) n (%)
same,Adverse event: Increased transaminases,[1]; single dose 10 mg (N = 6),0 n (%)
same,Adverse event: Nasal obstruction,[1]; single dose 10 mg (N = 6),1 (17) n (%)
same,Adverse event: Nasopharyngitis,[1]; single dose 10 mg (N = 6),1 (17) n (%)
same,Adverse event: Nightmare,[1]; single dose 10 mg (N = 6),0 n (%)
same,Adverse event: Viral infection,[1]; single dose 10 mg (N = 6),1 (17) n (%)
same,Adverse event: Vomiting,[1]; single dose 10 mg (N = 6),0 n (%)
same,Adverse event: Any event,[1]; single dose 30 mg (N = 6),3 (50) n (%)
same,Adverse event: Contact dermatitis,[1]; single dose 30 mg (N = 6),0 n (%)
same,Adverse event: Cough,[1]; single dose 30 mg (N = 6),0 n (%)
same,Adverse event: Diarrhea,[1]; single dose 30 mg (N = 6),1 (17) n (%)
same,Adverse event: Dizziness,[1]; single dose 30 mg (N = 6),0 n (%)
same,Adverse event: Gastrointestinal disorders,[1]; single dose 30 mg (N = 6),1 (17) n (%)
same,Adverse event: Headache,[1]; single dose 30 mg (N = 6),1 (17) n (%)
same,Adverse event: Increased transaminases,[1]; single dose 30 mg (N = 6),0 n (%)
same,Adverse event: Nasal obstruction,[1]; single dose 30 mg (N = 6),0 n (%)
same,Adverse event: Nasopharyngitis,[1]; single dose 30 mg (N = 6),0 n (%)
same,Adverse event: Nightmare,[1]; single dose 30 mg (N = 6),0 n (%)
same,Adverse event: Viral infection,[1]; single dose 30 mg (N = 6),0 n (%)
same,Adverse event: Vomiting,[1]; single dose 30 mg (N = 6),0 n (%)
same,Adverse event: Any event,[1]; single dose 100 mg (N = 6),3 (50) n (%)
same,Adverse event: Contact dermatitis,[1]; single dose 100 mg (N = 6),0 n (%)
same,Adverse event: Cough,[1]; single dose 100 mg (N = 6),1 (17) n (%)
same,Adverse event: Diarrhea,[1]; single dose 100 mg (N = 6),2 (33) n (%)
same,Adverse event: Dizziness,[1]; single dose 100 mg (N = 6),0 n (%)
same,Adverse event: Gastrointestinal disorders,[1]; single dose 100 mg (N = 6),2 (33) n (%)
same,Adverse event: Headache,[1]; single dose 100 mg (N = 6),2 (33) n (%)
same,Adverse event: Increased transaminases,[1]; single dose 100 mg (N = 6),0 n (%)
same,Adverse event: Nasal obstruction,[1]; single dose 100 mg (N = 6),0 n (%)
same,Adverse event: Nasopharyngitis,[1]; single dose 100 mg (N = 6),1 (17) n (%)
same,Adverse event: Nightmare,[1]; single dose 100 mg (N = 6),0 n (%)
same,Adverse event: Viral infection,[1]; single dose 100 mg (N = 6),1 (17) n (%)
same,Adverse event: Vomiting,[1]; single dose 100 mg (N = 6),2 (33) n (%)
same,Adverse event: Any event,[1]; single dose 200 mg (N = 6),4 (67) n (%)
same,Adverse event: Contact dermatitis,[1]; single dose 200 mg (N = 6),1 (17) n (%)
same,Adverse event: Cough,[1]; single dose 200 mg (N = 6),0 n (%)
same,Adverse event: Diarrhea,[1]; single dose 200 mg (N = 6),0 n (%)
same,Adverse event: Dizziness,[1]; single dose 200 mg (N = 6),0 n (%)
same,Adverse event: Gastrointestinal disorders,[1]; single dose 200 mg (N = 6),0 n (%)
same,Adverse event: Headache,[1]; single dose 200 mg (N = 6),1 (17) n (%)
same,Adverse event: Increased transaminases,[1]; single dose 200 mg (N = 6),1 (17) n (%)
same,Adverse event: Nasal obstruction,[1]; single dose 200 mg (N = 6),0 n (%)
same,Adverse event: Nasopharyngitis,[1]; single dose 200 mg (N = 6),0 n (%)
same,Adverse event: Nightmare,[1]; single dose 200 mg (N = 6),0 n (%)
same,Adverse event: Viral infection,[1]; single dose 200 mg (N = 6),0 n (%)
same,Adverse event: Vomiting,[1]; single dose 200 mg (N = 6),0 n (%)
same,Adverse event: Any event,[1]; single dose 400 mg (N = 6),4 (67) n (%)
same,Adverse event: Contact dermatitis,[1]; single dose 400 mg (N = 6),1 (17) n (%)
same,Adverse event: Cough,[1]; single dose 400 mg (N = 6),0 n (%)
same,Adverse event: Diarrhea,[1]; single dose 400 mg (N = 6),0 n (%)
same,Adverse event: Dizziness,[1]; single dose 400 mg (N = 6),0 n (%)
same,Adverse event: Gastrointestinal disorders,[1]; single dose 400 mg (N = 6),1 (17) n (%)
same,Adverse event: Headache,[1]; single dose 400 mg (N = 6),2 (33) n (%)
same,Adverse event: Increased transaminases,[1]; single dose 400 mg (N = 6),0 n (%)
same,Adverse event: Nasal obstruction,[1]; single dose 400 mg (N = 6),0 n (%)
same,Adverse event: Nasopharyngitis,[1]; single dose 400 mg (N = 6),1 (17) n (%)
same,Adverse event: Nightmare,[1]; single dose 400 mg (N = 6),0 n (%)
same,Adverse event: Viral infection,[1]; single dose 400 mg (N = 6),0 n (%)
same,Adverse event: Vomiting,[1]; single dose 400 mg (N = 6),0 n (%)
same,Adverse event: Any event,[1]; single dose 700 mg (N = 6),1 (17) n (%)
same,Adverse event: Contact dermatitis,[1]; single dose 700 mg (N = 6),0 n (%)
same,Adverse event: Cough,[1]; single dose 700 mg (N = 6),0 n (%)
same,Adverse event: Diarrhea,[1]; single dose 700 mg (N = 6),0 n (%)
same,Adverse event: Dizziness,[1]; single dose 700 mg (N = 6),1 (17) n (%)
same,Adverse event: Gastrointestinal disorders,[1]; single dose 700 mg (N = 6),0 n (%)
same,Adverse event: Headache,[1]; single dose 700 mg (N = 6),0 n (%)
same,Adverse event: Increased transaminases,[1]; single dose 700 mg (N = 6),0 n (%)
same,Adverse event: Nasal obstruction,[1]; single dose 700 mg (N = 6),0 n (%)
same,Adverse event: Nasopharyngitis,[1]; single dose 700 mg (N = 6),0 n (%)
same,Adverse event: Nightmare,[1]; single dose 700 mg (N = 6),0 n (%)
same,Adverse event: Viral infection,[1]; single dose 700 mg (N = 6),0 n (%)
same,Adverse event: Vomiting,[1]; single dose 700 mg (N = 6),0 n (%)
same,dose‐proportionality of Cmax and AUC,[2]; 1‐ to 700‐mg single dose range,approximately dose‐proportional increase in exposure
same,AUC,[2]; 1 mg,57 ng·h/mL
same,Cmax,[2]; 1 mg,5 ng/mL
same,Tmax,"[2]; 1 mg, tmax, median (range), single dose 1 mg, N = 6",3.5 h
same,AUC,[2]; 3 mg,329 ng·h/mL
same,Cmax,[2]; 3 mg,14 ng/mL
same,half-life,"[2]; 3 mg, t1/2, geometric mean (%CVb), single dose 3 mg, N = 6",20.5 h
same,Tmax,"[2]; 3 mg, tmax, median (range), single dose 3 mg, N = 6",4.5 h
same,AUC,[2]; 10 mg,1230 ng·h/mL
same,Cmax,[2]; 10 mg,47 ng/mL
same,Tmax,"[2]; 10 mg, tmax, median (range), single dose 10 mg, N = 6",3.5 h
same,AUC,[2]; 30 mg,2990 ng·h/mL
same,Cmax,[2]; 30 mg,130 ng/mL
same,Tmax,"[2]; 30 mg, tmax, median (range), single dose 30 mg, N = 6",4 h
same,AUC,[2]; 100 mg,8540 ng·h/mL
same,Cmax,[2]; 100 mg,372 ng/mL
same,Tmax,"[2]; 100 mg, tmax, median (range), single dose 100 mg, N = 6",3.8 h
same,AUC,[2]; 200 mg,15000 ng·h/mL
same,Cmax,[2]; 200 mg,579 ng/mL
same,Tmax,"[2]; 200 mg, tmax, median (range), single dose 200 mg, N = 6",3 h
same,AUC,[2]; 400 mg,43000 ng·h/mL
same,Cmax,[2]; 400 mg,1880 ng/mL
same,Tmax,"[2]; 400 mg, tmax, median (range), single dose 400 mg, N = 6",3.3 h
same,AUC,[2]; 700 mg,39700 ng·h/mL
same,Cmax,[2]; 700 mg,1720 ng/mL
same,Tmax,"[2]; 700 mg, tmax, median (range), single dose 700 mg, N = 6",3.3 h
same,half-life,"[2]; estimated half‐life, single‐ and multiple‐dose administration after a moderate‐calorie and ‐fat breakfast",21.2 to 28.4 h
same,half-life,"[2]; half‐life, abstract summary of the FTIH study",~24 h
same,half-life,"[2]; mean half‐life, 10‐ to 700‐mg single doses",~24 h
same,Tmax,"[2]; median tmax, after administration, range across doses",3 to 4.5 h
same,change in exposure from 400 to 700 mg,[2]; single dose,no increase in exposure from 400 to 700 mg
same,time detectable in plasma,[2]; single dose 1 and 3 mg,up to 48 hours
same,time detectable in plasma,[2]; single dose 10‐700 mg,up to 96 hours
